# Bioassay records (PubChem)
# Only some compounds are listed: those with a hit (about 1.8% of all), similar ones and a draw of the others.
# CHRM4 antagonist: blocks acetylcholine activation of human M4 receptor; inhibition, % at 3 µM; actives 0.73% (n = 360,000); CHO-hM4 cells, ACh EC80, Fluo-8 calcium fluorescence; P08173;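 active = inhibition above its plate's cutoff, the mean inhibition of sample wells plus 3 SD, cut at about 27% in these data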;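 note: 0% = acetylcholine EC80 with DMSO and 100% = DMSO without agonist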
# M4 PAM: potentiates acetylcholine response at human M4 receptor; P08173; CHO-K1 hM4/Gqi5, Fluo-8 calcium fluorescence, ACh EC20; 0% = ACh EC20, 100% = maximal ACh; activation, % at 3 µM; actives 0.4% (n = 360,000); AID 624126;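 active = activation above its plate's cutoff, the mean activation of sample wells plus 3 SD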
# M5 antag: CHRM5 antagonism in calcium assay; P08912; CHO-hM5 cells, Fluo-8 calcium fluorescence, ACh EC80; inhibition, % at 3 µM; actives 0.59% (n = 360,000);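 active = inhibition above a per-plate cutoff, the mean of that plate's test compounds plus 3 SD, cut at about 27% in these data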;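 note: 0% = acetylcholine EC80 with DMSO and 100% = DMSO without agonist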
# Target sequence (P08912 whole entry, looked up): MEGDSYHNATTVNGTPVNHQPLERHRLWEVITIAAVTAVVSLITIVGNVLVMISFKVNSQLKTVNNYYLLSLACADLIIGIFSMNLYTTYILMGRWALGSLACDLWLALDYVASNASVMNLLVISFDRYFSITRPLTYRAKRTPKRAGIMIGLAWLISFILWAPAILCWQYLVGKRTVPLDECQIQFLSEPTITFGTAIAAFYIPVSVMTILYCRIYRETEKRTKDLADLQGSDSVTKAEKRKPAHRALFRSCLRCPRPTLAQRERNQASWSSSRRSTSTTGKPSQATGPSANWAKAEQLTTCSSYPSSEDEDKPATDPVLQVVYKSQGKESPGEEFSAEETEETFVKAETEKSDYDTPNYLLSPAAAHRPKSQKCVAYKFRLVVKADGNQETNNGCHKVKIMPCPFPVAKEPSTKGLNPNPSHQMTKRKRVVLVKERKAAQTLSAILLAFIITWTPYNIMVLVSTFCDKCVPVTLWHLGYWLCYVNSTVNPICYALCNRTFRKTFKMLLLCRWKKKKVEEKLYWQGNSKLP
# M5 PAM: potentiates acetylcholine response at human M5 receptor | P08912 | CHO-K1 hM5, Fluo-8 calcium, ACh EC20 PAM; 0% = ACh EC20, 100% = ACh EC100 | activation, % at 3 µM | actives 0.3% (n = 360,000) | AID 624038;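 active = activation above the run cutoff, the mean activation of all test compounds plus 3 SD, cut at about 18% in these data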
#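 Assay system – human M5 receptor in CHO-K1 cells · Read-out – % activation, ACh-normalized · Technique – Fluo-8 calcium fluorescence · Dosing – single-point, 3 µM nominal · Incubation – Fluo-8 loading 80 min at 37 °C plus 30 min room temperature · Repeats – singlicate, one well per test compound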
# M4 ag: agonists of human muscarinic M4 receptor (CHRM4). CHO-K1 hM4/Gqi5, Fluo-8 calcium fluorescence; vehicle 0%, full acetylcholine response 100%. activation, % at 3 µM. actives 0.14% (n = 360,000). AID 624127;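 active = activation above the run mean over all test wells plus 3 SD, cut at about 32% in these data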;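 note: peak over basal fluorescence ratio per well then scaled between controls; 0% = DMSO wells and 100% = acetylcholine at EC100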
# CHRM5 agonist: agonists of human muscarinic M5 receptor (CHRM5); CHO-K1 hM5 cells, Fluo-8 calcium fluorescence; 0% DMSO wells, 100% maximal acetylcholine response; activation, % at 3 µM; AID 624037; actives 0.19% (n = 360,000);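 active = activation above the run's mean over test compounds plus 3 SD, cut at about 23% in these data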;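 note: signal is peak over basal fluorescence ratio across the kinetic read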
# The depositor's hits bear a star; ! = not active in a repeat.
SMILES,CHRM4 antagonist,M4 PAM,M5 antag,M5 PAM,M4 ag,CHRM5 agonist
Cc1ccc(S(=O)(=O)N2CCOCC2)cc1C(=O)OC(C)C(=O)c1ccccc1 (stereo not given),-10.4,-1.8,12.4,-9.0,9.9,3.1
CNc1nc2cc([N+](=O)[O-])c([N+](=O)[O-])cc2nc1NC,12.7,-9.4,29.8*,-13.9,18.0,11.0
Cc1ccc(-c2noc(CCC(=O)Nc3cccc(C(=O)NC4CC4)c3)n2)cc1,7.1,1.3,-1.6,3.7,4.1,2.7
COc1ccc(NC(=O)c2cc(-c3ccccn3)nc3ccccc23)c(OC)c1,7.8,-9.7,27.4*,-22.8,15.1,1.2
COc1ccc(NC(=O)C/C(C)=N/NC(=O)C(=O)NC2CCCCC2)c(OC)c1,-7.8,11.0,-0.7,4.4,-0.1,-3.8
CCOC(=O)C1CCCN(C(=S)Nc2cc(C)cc(C)c2)C1 (stereo not given),-7.3,7.7,14.9,-15.5,1.3,28.4*
O=C1NC2(CCCCCC2)C(=O)N1Cc1ccccc1F,10.7,-2.6,9.6,-2.0,-0.1,-4.2
CCCCNc1c(-c2cccc(-c3cc(C(C)=O)cs3)c2)nc2ccc(C)cn12,26.4,-11.4,19.8,-34.5,20.8,-4.9
COc1ccc(C2=CC(=O)C[C@H](c3ccc(Cl)cc3)C2)cc1,-9.2,0.8,12.5,-7.8,0.3,-6.3
C[n+]1c2cc(N)ccc2cc2ccc(N)cc21,27.0*!,-15.8,19.0,-8.8,93.6*,43.6*
O=C(CSCc1ccc(F)cc1)N1CCN(c2ccc(F)cc2)CC1,-0.8,-12.1,12.7,-15.3,3.4,-7.3
O=[N+]([O-])c1cccc(/C=N/n2cnnc2)c1,6.8,20.5*,3.5,1.4,0.4,-0.7
CN(CCOC(=O)C1c2ccccc2Oc2ccccc21)C(C)(C)C,99.0*,-22.5,98.3*,-23.1,1.1,-5.6
O=C(N/N=C/c1cn(-c2cccs2)nc1-c1ccccc1)c1ccccc1Br,9.7,-5.2,-6.4,-6.0,4.3,1.8
Cc1ccc(C(c2sc3nc(C)nn3c2O)N2CCN(c3ccccc3F)CC2)cc1 (stereo not given),6.5,4.7,-1.5,18.8*,-0.1,-9.4
CCCCn1c(N)c(N(C)C(=O)c2ccc(Br)o2)c(=O)[nH]c1=O,-7.7,12.1,0.3,0.1,0.8,3.5
Cc1cc(C)c(C#N)c(SCc2ccccc2[N+](=O)[O-])n1,3.9,0.7,9.2,-5.9,-1.1,-5.2
CCOC(=O)/C(=C\c1ccccc1)NC(=O)c1ccccc1,-6.3,0.5,-18.5,18.7*,1.7,3.8
CCOC(=O)c1csc(-c2ccc(OC)c(OC)c2)n1,-10.3,-1.4,11.6,-4.3,1.1,1.0
O=C(CSc1n[nH]c(-c2ccncc2)n1)Nc1ccc(Cl)c(Cl)c1,1.4,-3.6,13.9,-6.3,29.4,12.8
COc1ccc(C2=Nn3c(nnc3-c3ccccc3F)SC2)cc1OC1CCOC1 (stereo not given),-11.4,2.2,3.2,-16.4,8.3,-0.2
Cc1noc(C)c1CSCC(=O)N1CCN(c2ccc([N+](=O)[O-])cc2)CC1,18.2,-16.0,28.6*,-24.7,18.1,2.1
COC(=O)c1ccc(/C=C/c2c(-c3ccc(OC)cc3)oc3ccccc23)cc1,4.8,25.8*,-6.4,4.5,0.9,3.4
Cc1nn(Cc2c(F)cccc2Cl)c(=O)c2ccccc12,-7.3,-3.4,16.8,-5.0,-0.8,-4.8
CCOc1ccc(OCCSc2ccc(S(=O)(=O)N3CCN(C)CC3)cn2)cc1,-3.6,-1.4,9.1,-12.9,9.6,-5.5
SMILES,CHRM4 antagonist,M4 PAM,M5 antag,M5 PAM,M4 ag,CHRM5 agonist
Cn1nc(C(F)(F)F)c(/C=N/OC(=O)c2ccccc2Cl)c1SCc1ccccc1Cl,66.6*,-33.1,-3.7,-16.4,-0.8,-7.3
CN1CCN(C(=O)c2cccc(NS(=O)(=O)c3ccc(Br)cc3)c2)CC1,6.2,-3.6,5.8,-0.1,0.4,-0.9
CC(CNC(=O)CCCn1ncn2c(cc3occc32)c1=O)c1ccccc1 (stereo not given),-5.3,15.8*,-14.6,10.1,2.4,-1.9
CC(=O)/C(C(=N)N1CCN(Cc2ccccc2)CC1)=C(\C)O,-0.5,5.7,-5.6,-0.1,0.3,-2.3
COc1ccc(C2=CC(=O)CC(c3ccc(OC)cc3)C2)cc1 (stereo not given),-1.0,-1.1,29.1*,-14.3,1.7,-7.3
O=C(c1cccc([N+](=O)[O-])c1)N1CCN(c2n[nH]c(=O)[nH]c2=O)CC1,-1.8,-11.2,-0.3,0.5,0.6,2.6
Cc1c(C(=O)OC(C)CCN(C)C)oc2ccccc12 (stereo not given),30.5*,-20.8,7.3,-13.2,0.8,-5.4
CCOc1ccc(NCc2cccn2-c2nnc(N3CCC(C(=O)NCCCN4CC(C)CC(C)C4)CC3)s2)cc1 (stereo not given),33.5*,-12.9,-11.4,-10.7,3.6,-8.3
Cc1ccnc2nc(C(=O)NC3=NCCS3)nn12,-20.9,26.4*,-5.5,-1.6,1.9,-2.9
O=C(/C=C/c1ccccc1)NC(NC(=S)Nc1ccc(Cl)cc1)C(Cl)(Cl)Cl (stereo not given),10.3,-6.2,14.8,-30.9,7.8,-2.7
CC1(C)CN=C(NC2CCCCC2)S1,42.8*,-14.3,10.8,-9.2,0.7,-6.5
COc1cc(/C=C2\SC(=S)N(NC(=O)c3ccc(O)cc3)C2=O)ccc1O,26.6*,-22.8,24.2,-20.0,93.8*,60.3*
COCc1c(C(=O)OCC(=O)N2c3ccccc3NC(=O)C2(C)C)oc2ccccc12,26.7*,-10.1,12.7,-11.6,15.4,3.7
Cc1ccc(C)c(NS(=O)(=O)c2c(C)nn(C)c2C)c1,-8.1,4.4,-9.4,2.3,1.5,-2.3
NC(=O)C1CCN(C(=O)COc2ccc3ccc(=O)oc3c2)CC1,-21.3,11.2,-2.5,2.9,0.8,0.3
COc1ncnc2c1ncn2CCCN1CCN(Cc2cccc3ccccc23)CC1,-19.3,0.3,-2.8,4.5,4.8,-3.1
COc1ccc(N2C(c3ccsc3)=Cc3cc4c(cc3C2c2c[nH]c3ccccc23)OCO4)cc1 (stereo not given),20.9,-10.2,11.7,-7.8,1.2,-6.1
COC(=O)/C=C1\OCc2ccc(C)cc21,-4.7,6.6,-17.5,18.5*,0.2,4.3
FC(F)(F)c1cccc(N2CCN(C(=S)NCC3CCCO3)CC2)c1 (stereo not given),-2.2,-8.3,27.2*,-16.0,9.6,-1.4
